# Activity calls are given as the source filed them. No cut-off for these calls is given here.
# Assays:
# [1] = target: T1, Butyrophilin subfamily 3 member A1 (Homo sapiens, UniProt O00481); assay: Binding affinity to BTN3A1 in human Vgamma9 Vdelta2 T cells mixed with human K562 cells pretreated with compound for 4 hrs assessed as INF-gamma production measured after 20 hrs by ELISA
# Summary of the method: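 K562 target cells loaded with compound for 4 h, then washed. They were co-cultured with Vγ9Vδ2 T cells purified by negative selection, at 3:1 effector:target. After 20 h, supernatant interferon γ was measured by ELISA. EC₅₀ reported with 95% CI. Three independent experiments using ≥2 donors.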
# Target sequence in this assay (O00481 whole entry): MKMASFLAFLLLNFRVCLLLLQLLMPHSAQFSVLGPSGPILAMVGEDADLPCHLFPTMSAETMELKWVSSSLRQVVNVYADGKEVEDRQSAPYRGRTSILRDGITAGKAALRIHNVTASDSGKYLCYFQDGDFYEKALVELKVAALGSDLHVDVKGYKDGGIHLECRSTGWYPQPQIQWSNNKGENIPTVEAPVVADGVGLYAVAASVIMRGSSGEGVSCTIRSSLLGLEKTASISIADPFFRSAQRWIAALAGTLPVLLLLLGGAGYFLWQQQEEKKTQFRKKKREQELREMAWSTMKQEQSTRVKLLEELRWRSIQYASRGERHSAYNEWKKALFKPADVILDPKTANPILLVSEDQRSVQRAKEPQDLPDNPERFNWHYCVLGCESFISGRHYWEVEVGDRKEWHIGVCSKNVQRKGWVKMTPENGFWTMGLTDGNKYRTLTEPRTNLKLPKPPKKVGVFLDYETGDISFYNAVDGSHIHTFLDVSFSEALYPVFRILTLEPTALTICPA
# [2] = target: T1, Butyrophilin subfamily 3 member A1; assay: Binding affinity to BTN3A1 in human PBMC assessed as stimulation of Vgamma9 Vdelta2 T cells at 100 nM incubated for 3 days and measured after 11 days post compound removal by flow cytometry
# Summary of the method: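 Human PBMC exposed to compound at 100 nM for 3 days, then left to proliferate 11 days before counting Vγ9Vδ2 T cells. […] Negative control was cells with interleukin 2 and no compound. Data from 3 independent experiments.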
# Target sequence in this assay (O00481 30-513 limits assumed): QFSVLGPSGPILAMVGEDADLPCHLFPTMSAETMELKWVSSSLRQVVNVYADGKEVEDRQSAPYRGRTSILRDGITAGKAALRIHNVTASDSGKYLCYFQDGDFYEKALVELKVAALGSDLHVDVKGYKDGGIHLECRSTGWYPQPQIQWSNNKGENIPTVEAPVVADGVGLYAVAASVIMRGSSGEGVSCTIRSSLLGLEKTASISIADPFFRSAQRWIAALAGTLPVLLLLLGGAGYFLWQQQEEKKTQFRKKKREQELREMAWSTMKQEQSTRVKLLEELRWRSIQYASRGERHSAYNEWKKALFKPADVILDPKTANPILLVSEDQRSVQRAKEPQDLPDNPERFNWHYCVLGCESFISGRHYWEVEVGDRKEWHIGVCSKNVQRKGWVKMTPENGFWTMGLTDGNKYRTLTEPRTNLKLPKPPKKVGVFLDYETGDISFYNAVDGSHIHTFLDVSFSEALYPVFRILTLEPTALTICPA
# [3] = target: T1, Butyrophilin subfamily 3 member A1; assay: Binding affinity to BTN3A1 in human PBMC assessed as stimulation of Vgamma9 Vdelta2 T cells at 100 nM incubated for 3 days and measured after 11 days post compound removal by flow cytometry relative to (E)-dimethyl 5-hydroxy-4-methylpent-3-enylphosphonate
# Target sequence in this assay (O00481 30-513 limits assumed): as above
# [4] = target: T1, Butyrophilin subfamily 3 member A1; assay: Binding affinity to BTN3A1 in human PBMC assessed as stimulation of Vgamma9 Vdelta2 T cells at 100 nM incubated for 3 days and measured after 11 days post compound removal by flow cytometry relative to sodium (E)-5-hydroxy-4-methylpent-3-enylphosphonate
# Target sequence in this assay (O00481 30-513 limits assumed): as above
# [5] = Stability in 50% pooled human plasma assessed as half life at 100 uM by LC-MS method; type: ADME, cell-free
# Summary of the method: (§1)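 Compound at 100 µM final in pooled human plasma diluted to 50% with PBS, pH 7.5. Analysed by positive-mode LC-MS on C18 with a water/acetonitrile gradient from 25 to 80% over 9 min. Fraction remaining came from peak integration, and half-life was calculated from it. Each point run 2–4 times.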
# K562 = assay: Cytotoxicity in human K562 cells assessed as reduction in cell viability incubated for 72 hrs by cell-QB reagent based assay; conditions: K562, 72 h
# Summary of the method: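 K562 cells seeded at 0.5 × 10⁴ per well in RPMI and exposed to a range of compound concentrations, up to 100 µM, for 72 h. Cell-QB reagent was added for the final 2 h and read by fluorescence. Viability was expressed as % of untreated cells after subtracting a media-only blank. Three independent experiments.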
# [6] = Stability in 50% pooled human plasma assessed as compound hydrolysis at 100 uM after 2 hrs by LC-MS method relative to control; type: ADME, cell-free; conditions: read-out: Drug degradation
# Summary of the method: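 Compound at 100 µM final in pooled human plasma diluted to 50% with PBS, pH 7.5. Sampled at 2 h (also 24 h), then extracted into acetonitrile and debris spun down. Analysed by positive-mode LC-MS on C18 with a 25→80% acetonitrile gradient over 9 min. Fraction remaining from peak integration; 2–4 independent runs.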
# [7] = Half life in human plasma; type: ADME, cell-free
# Summary of the method: as §1, with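 “7.5. Incubated for various times, including 2 and 24 h, then extracted with acetonitrile and centrifuged.” for “7.5.”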
smiles,measurement,setting,value
CCOC(=O)CNP(=O)(CC/C=C(\C)CO)Oc1cccc2ccccc12 (stereo unspecified),EC50,[1],62 nM
same,Activity,[2],Active
same,Ratio EC50,[3],15
same,Ratio EC50,[4],11000
same,t1/2,[5],> 24 h
Oc1ccccc1 [PHENOL],IC50,K562,> 100000 nM
COC(=O)CNP(=O)(CC/C=C(\C)CO)Oc1ccccc1 (stereo unspecified),EC50,[1],460 nM
same,Activity,[2],Active
same,Ratio EC50,[3],3.6
same,Ratio EC50,[4],2700
same,t1/2,[5],> 24 h
same,IC50,K562,> 100000 nM
C/C(=C\CCP(=O)(NCC(=O)OC(C)C)Oc1ccc2ccccc2c1)CO (stereo unspecified),EC50,[1],210 nM
same,Activity,[2],Active
same,Ratio EC50,[3],6.6
same,Ratio EC50,[4],4900
same,t1/2,[5],> 24 h
same,IC50,K562,> 100000 nM
C/C(=C\CCP(=O)(OCOC(=O)C(C)(C)C)OCOC(=O)C(C)(C)C)CO,Activity,[2],Active
same,"metabolised at 2 h, 100 µM",[6],> 95%
same,t1/2,[5],8.4 h
COC(=O)CNP(=O)(CC/C=C(\C)CO)Oc1ccc2ccccc2c1 (stereo unspecified),EC50,[1],120 nM
same,Activity,[2],Active
same,Ratio EC50,[3],9.3
same,Ratio EC50,[4],6900
same,t1/2,[5],> 24 h
same,IC50,K562,> 100000 nM
CCOC(=O)CNP(=O)(CC/C=C(\C)CO)Oc1ccccc1 (stereo unspecified),EC50,[1],170 nM
same,Activity,[2],Active
same,IC50,K562,> 100000 nM
C/C(=C\CCP(=O)(NCC(=O)OC(C)C)Oc1cccc2ccccc12)CO (stereo unspecified),EC50,[1],290 nM
same,Activity,[2],Active
same,Ratio EC50,[3],16
same,Ratio EC50,[4],12000
same,t1/2,[5],> 24 h
same,IC50,K562,> 100000 nM
C/C(=C\COP(=O)(O)OP(=O)(O)O)CO,Activity,[2],Active
COc1ccc2cc(C(=O)OCOP(=O)(CC/C=C(\C)CO)OC)c(=O)oc2c1 (stereo unspecified),half-life,[7],6 to 8 h
COC(=O)CNP(=O)(CC/C=C(\C)CO)Oc1cccc2ccccc12 (stereo unspecified),EC50,[1],130 nM
same,Activity,[2],Active
same,Ratio EC50,[3],12
same,Ratio EC50,[4],9100
same,t1/2,[5],> 24 h
same,IC50,K562,40000 nM
Oc1ccc2ccccc2c1 [BETANAPHTHOL],IC50,K562,> 100000 nM
CCOC(=O)CNP(=O)(CC/C=C(\C)CO)Oc1ccc2ccccc2c1 (stereo unspecified),EC50,[1],93 nM
same,Activity,[2],Active
same,Ratio EC50,[3],10
same,Ratio EC50,[4],7500
same,t1/2,[5],> 24 h
Oc1cccc2ccccc12 [1-NAPHTHOL],IC50,K562,> 100000 nM
C/C(=C\CCP(=O)(NCC(=O)OC(C)C)Oc1ccccc1)CO (stereo unspecified),EC50,[1],740 nM
same,Activity,[2],Active
same,Ratio EC50,[3],4.9
same,Ratio EC50,[4],3600
same,t1/2,[5],> 24 h

# — ChEMBL document CHEMBL4196196, “Phosphonamidate Prodrugs of a Butyrophilin Ligand Display Plasma Stability and Potent Vγ9 Vδ2 T Cell Stimulation” (J Med Chem, 2018)
